Laboratory results: ChEMBL document CHEMBL3098105, “7,7'-Diazaindirubin--a small molecule inhibitor of casein kinase 2 in vitro and in cells” (Bioorg Med Chem, 2014)
Calls of active or inactive are those of the source. The rule behind the calls is not given here.

Key:
[1] = biological target: RAF proto-oncogene serine/threonine-protein kinase (Homo sapiens) (UniProt P04049); test: Inhibition of RAF1 (unknown origin) assessed as residual activity at 10 uM relative to control
[2] = biological target: Ribosomal protein S6 kinase alpha-4 (Homo sapiens) (UniProt O75676); test: Inhibition of human MSK2 assessed as residual activity at 1 uM relative to control
[3] = biological target: Tyrosine-protein kinase JAK2 (Homo sapiens) (UniProt O60674); test: Inhibition of human JAK2 assessed as residual activity at 1 uM relative to control
[4] = biological target: Serine/threonine-protein kinase mTOR (Homo sapiens) (UniProt P42345); test: Inhibition of human mTOR assessed as residual activity at 1 uM relative to control
[5] = biological target: Cyclin-dependent kinase 4/cyclin D1 (Homo sapiens) (UniProt P11802+P24385); test: Inhibition of CDK4/CycD1 (unknown origin) assessed as residual activity at 1 uM relative to control; format: protein-complex assay
[6] = biological target: Inhibitor of nuclear factor kappa-B kinase subunit beta (Homo sapiens) (UniProt O14920); test: Inhibition of human IKKbeta assessed as residual activity at 1 uM relative to control
[7] = biological target: Tyrosine-protein kinase ABL1 (Homo sapiens) (UniProt P00519); test: Inhibition of ABL1 (unknown origin) assessed as residual activity at 10 uM relative to control
Sequence of Tyrosine-protein kinase ABL1 (Homo sapiens) (P00519 whole entry): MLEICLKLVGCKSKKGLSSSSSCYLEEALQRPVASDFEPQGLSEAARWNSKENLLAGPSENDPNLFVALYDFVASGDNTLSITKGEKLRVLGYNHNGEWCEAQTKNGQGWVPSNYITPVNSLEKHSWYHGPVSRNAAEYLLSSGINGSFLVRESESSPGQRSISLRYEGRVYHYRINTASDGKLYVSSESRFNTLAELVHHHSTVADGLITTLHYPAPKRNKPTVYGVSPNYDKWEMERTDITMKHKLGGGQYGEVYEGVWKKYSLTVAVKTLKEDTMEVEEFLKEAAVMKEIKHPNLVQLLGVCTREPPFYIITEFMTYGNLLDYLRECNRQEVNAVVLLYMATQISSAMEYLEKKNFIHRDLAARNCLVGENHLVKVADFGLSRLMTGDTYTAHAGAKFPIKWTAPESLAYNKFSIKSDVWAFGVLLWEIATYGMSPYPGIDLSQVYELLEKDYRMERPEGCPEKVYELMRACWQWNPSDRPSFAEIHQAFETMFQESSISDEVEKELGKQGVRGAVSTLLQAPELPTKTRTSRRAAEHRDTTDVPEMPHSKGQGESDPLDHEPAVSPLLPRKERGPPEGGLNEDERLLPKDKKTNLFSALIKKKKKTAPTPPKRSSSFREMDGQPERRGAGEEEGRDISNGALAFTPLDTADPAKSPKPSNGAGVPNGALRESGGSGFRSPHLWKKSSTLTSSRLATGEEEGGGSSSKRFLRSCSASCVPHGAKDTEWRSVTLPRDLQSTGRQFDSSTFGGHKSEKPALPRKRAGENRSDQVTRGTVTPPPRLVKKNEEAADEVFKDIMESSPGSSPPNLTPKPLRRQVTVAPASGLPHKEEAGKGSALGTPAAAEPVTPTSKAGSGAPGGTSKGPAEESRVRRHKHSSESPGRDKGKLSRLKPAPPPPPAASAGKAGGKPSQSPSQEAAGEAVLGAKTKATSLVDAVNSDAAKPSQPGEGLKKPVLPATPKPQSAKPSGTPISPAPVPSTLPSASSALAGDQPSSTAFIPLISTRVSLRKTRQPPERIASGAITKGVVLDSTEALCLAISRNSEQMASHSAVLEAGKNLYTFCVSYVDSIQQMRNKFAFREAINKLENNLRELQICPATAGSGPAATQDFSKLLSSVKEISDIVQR

[8] = biological target: Serine/threonine-protein kinase 33 (Homo sapiens) (UniProt Q9BYT3); test: Inhibition of human STK33 assessed as residual activity at 1 uM relative to control
[9] = biological target: Insulin-like growth factor 1 receptor (Homo sapiens) (UniProt P08069); test: Inhibition of human IGF-1R assessed as residual activity at 1 uM relative to control
Sequence of Insulin-like growth factor 1 receptor (Homo sapiens) (P08069 31-736 limits assumed): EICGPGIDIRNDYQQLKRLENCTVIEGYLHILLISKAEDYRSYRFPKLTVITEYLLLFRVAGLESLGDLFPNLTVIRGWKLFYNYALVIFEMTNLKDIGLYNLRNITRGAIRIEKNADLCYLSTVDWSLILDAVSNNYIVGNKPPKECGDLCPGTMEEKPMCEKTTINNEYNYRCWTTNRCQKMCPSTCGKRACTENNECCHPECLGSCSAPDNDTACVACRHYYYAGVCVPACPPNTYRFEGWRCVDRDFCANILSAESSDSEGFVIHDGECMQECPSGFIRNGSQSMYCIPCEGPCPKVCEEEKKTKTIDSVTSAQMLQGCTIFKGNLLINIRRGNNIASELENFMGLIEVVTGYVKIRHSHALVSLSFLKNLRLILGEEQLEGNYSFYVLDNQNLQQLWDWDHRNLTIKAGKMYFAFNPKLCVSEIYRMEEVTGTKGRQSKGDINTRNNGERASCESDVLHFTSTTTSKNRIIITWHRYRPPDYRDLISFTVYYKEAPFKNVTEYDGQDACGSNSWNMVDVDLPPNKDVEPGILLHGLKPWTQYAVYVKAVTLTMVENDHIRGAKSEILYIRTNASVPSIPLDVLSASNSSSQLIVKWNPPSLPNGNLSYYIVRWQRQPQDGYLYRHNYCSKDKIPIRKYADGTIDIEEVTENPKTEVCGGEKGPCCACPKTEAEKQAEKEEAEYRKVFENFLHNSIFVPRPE
Sequence of Insulin-like growth factor 1 receptor (Homo sapiens) (P08069 741-1367 limits assumed): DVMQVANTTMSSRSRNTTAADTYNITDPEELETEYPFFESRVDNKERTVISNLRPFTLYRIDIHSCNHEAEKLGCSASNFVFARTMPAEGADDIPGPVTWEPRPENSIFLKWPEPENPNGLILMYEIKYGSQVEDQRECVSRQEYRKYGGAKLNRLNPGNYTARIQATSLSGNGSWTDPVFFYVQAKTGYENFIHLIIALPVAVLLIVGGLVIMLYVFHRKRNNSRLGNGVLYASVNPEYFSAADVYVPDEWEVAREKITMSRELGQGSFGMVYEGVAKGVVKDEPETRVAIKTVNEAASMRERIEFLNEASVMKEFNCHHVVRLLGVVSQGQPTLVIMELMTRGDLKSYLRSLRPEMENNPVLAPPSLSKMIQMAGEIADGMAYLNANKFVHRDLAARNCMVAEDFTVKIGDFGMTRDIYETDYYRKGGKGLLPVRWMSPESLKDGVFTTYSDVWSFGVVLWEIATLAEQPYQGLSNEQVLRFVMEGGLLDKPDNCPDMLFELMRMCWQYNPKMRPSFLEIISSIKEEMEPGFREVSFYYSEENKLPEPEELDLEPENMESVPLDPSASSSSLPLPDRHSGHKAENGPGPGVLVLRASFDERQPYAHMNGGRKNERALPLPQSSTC

[10] = biological target: Maternal embryonic leucine zipper kinase (Homo sapiens) (UniProt Q14680); test: Inhibition of human MELK assessed as residual activity at 1 uM relative to control
Sequence of Maternal embryonic leucine zipper kinase (Homo sapiens) (Q14680 whole entry, looked up): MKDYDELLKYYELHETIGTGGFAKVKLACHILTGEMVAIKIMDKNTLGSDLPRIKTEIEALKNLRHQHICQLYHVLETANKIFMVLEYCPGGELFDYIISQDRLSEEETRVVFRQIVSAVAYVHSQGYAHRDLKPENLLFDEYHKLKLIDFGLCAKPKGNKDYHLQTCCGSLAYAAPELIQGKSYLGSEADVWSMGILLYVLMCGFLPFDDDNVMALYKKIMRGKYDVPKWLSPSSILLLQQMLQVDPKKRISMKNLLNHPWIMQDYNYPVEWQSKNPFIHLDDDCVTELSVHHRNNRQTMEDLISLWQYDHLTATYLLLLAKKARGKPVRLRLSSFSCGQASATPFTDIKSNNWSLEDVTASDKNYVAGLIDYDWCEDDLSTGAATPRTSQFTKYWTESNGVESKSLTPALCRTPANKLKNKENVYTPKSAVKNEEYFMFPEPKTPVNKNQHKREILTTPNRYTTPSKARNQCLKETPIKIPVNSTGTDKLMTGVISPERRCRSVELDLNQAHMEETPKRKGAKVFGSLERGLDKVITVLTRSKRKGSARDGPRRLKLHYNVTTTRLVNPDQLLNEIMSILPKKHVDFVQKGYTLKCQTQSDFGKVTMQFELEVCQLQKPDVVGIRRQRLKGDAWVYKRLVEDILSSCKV

[11] = biological target: Misshapen-like kinase 1 (Homo sapiens) (UniProt Q8N4C8); test: Inhibition of human MINK assessed as residual activity at 1 uM relative to control
CAKI-1 = test: Antiproliferative activity against human CAKI-1 cells after 3 days by sulforhodamine B assay; format: functional; conditions: CAKI-1, 72 h
Summary of the method: (§1)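 Tested in the NCI 60 cell line panel. GI50 is the concentration giving 50% inhibition of cell growth, and values are the mean of two series of tests.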

NCI-H522 = test: Antiproliferative activity against human NCI-H522 cells after 3 days by sulforhodamine B assay; format: functional; conditions: NCI-H522, 72 h; summary of the method: as §1
HOP-62 = test: Antiproliferative activity against human HOP62 cells after 3 days by sulforhodamine B assay; format: functional; conditions: HOP-62, 72 h; summary of the method: as §1
[12] = Antiproliferative activity against human UO31 cells after 3 days by sulforhodamine B assay; format: functional; conditions: UO-31, 72 h
[13] = biological target: Rho-associated protein kinase 1 (Homo sapiens) (UniProt Q13464); test: Inhibition of human ROCK-1 assessed as residual activity at 1 uM relative to control
MCF7 [14] = test: Antiproliferative activity against human MCF7 cells after 3 days by sulforhodamine B assay; format: functional; conditions: MCF7, 72 h; summary of the method: as §1
MCF7 [15] = test: Cell cycle arrest in human MCF7 cells assessed as accumulation at S phase at 0.25 uM after 24 hrs using propidium iodide staining by FACS analysis (reference value: 18.59%); format: functional
[16] = biological target: RAC-gamma serine/threonine-protein kinase (Homo sapiens) (UniProt Q9Y243); test: Inhibition of human PKBgamma assessed as residual activity at 1 uM relative to control
[17] = biological target: Serine/threonine-protein kinase Nek11 (Homo sapiens) (UniProt Q8NG66); test: Inhibition of human NEK11 assessed as residual activity at 1 uM relative to control
Sequence of Serine/threonine-protein kinase Nek11 (Homo sapiens) (Q8NG66 whole entry): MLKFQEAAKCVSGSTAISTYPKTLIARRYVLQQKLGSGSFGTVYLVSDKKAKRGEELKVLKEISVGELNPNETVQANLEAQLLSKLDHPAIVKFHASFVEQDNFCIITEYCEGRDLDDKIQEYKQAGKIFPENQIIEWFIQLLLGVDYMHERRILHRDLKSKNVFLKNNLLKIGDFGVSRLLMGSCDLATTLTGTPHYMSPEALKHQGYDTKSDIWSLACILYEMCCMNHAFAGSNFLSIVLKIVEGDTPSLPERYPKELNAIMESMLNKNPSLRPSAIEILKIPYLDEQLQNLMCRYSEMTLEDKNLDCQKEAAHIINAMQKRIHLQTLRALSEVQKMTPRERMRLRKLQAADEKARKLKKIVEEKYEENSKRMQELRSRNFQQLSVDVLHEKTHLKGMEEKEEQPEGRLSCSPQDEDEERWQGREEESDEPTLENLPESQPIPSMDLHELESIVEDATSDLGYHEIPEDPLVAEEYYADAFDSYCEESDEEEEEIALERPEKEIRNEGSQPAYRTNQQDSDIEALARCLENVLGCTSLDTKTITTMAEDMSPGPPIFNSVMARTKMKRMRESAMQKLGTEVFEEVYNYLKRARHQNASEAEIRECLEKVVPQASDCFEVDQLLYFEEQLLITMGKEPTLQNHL

[18] = biological target: NUAK family SNF1-like kinase 1 (Homo sapiens) (UniProt O60285); test: Inhibition of human ARK5 assessed as residual activity at 1 uM relative to control
[19] = biological target: Tyrosine-protein kinase Mer (Homo sapiens) (UniProt Q12866); test: Inhibition of human Mer assessed as residual activity at 1 uM relative to control
Sequence of Tyrosine-protein kinase Mer (Homo sapiens) (Q12866 whole entry): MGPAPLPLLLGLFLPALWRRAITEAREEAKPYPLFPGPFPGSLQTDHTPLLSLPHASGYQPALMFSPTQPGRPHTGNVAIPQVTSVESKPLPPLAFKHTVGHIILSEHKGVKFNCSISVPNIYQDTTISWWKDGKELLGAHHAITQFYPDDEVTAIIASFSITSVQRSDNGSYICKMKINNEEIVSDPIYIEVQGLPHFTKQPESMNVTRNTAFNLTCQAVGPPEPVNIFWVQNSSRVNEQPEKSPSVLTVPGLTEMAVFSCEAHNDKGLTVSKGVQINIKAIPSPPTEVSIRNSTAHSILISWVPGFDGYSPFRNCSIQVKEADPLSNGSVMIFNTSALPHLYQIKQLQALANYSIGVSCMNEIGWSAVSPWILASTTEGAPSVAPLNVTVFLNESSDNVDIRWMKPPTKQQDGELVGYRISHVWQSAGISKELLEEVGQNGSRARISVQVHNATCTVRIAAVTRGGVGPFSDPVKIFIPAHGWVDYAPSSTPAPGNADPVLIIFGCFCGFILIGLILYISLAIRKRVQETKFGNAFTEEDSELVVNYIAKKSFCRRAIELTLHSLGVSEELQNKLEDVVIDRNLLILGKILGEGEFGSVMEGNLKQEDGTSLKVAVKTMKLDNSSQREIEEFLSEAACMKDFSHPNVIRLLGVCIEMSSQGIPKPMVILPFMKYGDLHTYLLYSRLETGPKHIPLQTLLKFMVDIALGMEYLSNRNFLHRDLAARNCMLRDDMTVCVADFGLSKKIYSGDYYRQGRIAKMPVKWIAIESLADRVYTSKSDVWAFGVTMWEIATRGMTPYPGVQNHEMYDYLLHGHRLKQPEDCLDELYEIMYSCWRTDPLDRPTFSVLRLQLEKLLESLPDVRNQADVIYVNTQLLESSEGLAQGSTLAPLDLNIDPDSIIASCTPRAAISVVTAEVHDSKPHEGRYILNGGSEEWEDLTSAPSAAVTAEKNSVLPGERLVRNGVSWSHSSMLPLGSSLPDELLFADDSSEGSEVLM

[20] = biological target: Serine/threonine-protein kinase PAK 3 (Homo sapiens) (UniProt O75914); test: Inhibition of human PAK3 assessed as residual activity at 1 uM relative to control
[21] = biological target: Tyrosine-protein kinase ZAP-70 (Homo sapiens) (UniProt P43403); test: Inhibition of human ZAP-70 assessed as residual activity at 1 uM relative to control
[22] = biological target: Calcium/calmodulin-dependent protein kinase type IV (Homo sapiens) (UniProt Q16566); test: Inhibition of human CaMK4 assessed as residual activity at 1 uM relative to control
[23] = biological target: Focal adhesion kinase 1 (Homo sapiens) (UniProt Q05397); test: Inhibition of human FAK assessed as residual activity at 1 uM relative to control
[24] = system: Ribosomal protein S6 kinase alpha-6 (Homo sapiens); test: Inhibition of human Rsk4 assessed as residual activity at 1 uM relative to control
[25] = biological target: Calcium/calmodulin-dependent protein kinase type 1D (Homo sapiens) (UniProt Q8IU85); test: Inhibition of human CaMK1delta assessed as residual activity at 1 uM relative to control
[26] = biological target: Serine/threonine-protein kinase 10 (Homo sapiens) (UniProt O94804); test: Inhibition of human LOK assessed as residual activity at 1 uM relative to control
DU-145 = test: Antiproliferative activity against human DU145 cells after 3 days by sulforhodamine B assay; format: functional; conditions: DU-145, 72 h; summary of the method: as §1
[27] = biological target: Death-associated protein kinase 1 (Homo sapiens) (UniProt P53355); test: Inhibition of human DAPK1 assessed as residual activity at 1 uM relative to control
[28] = biological target: Serine/threonine-protein kinase pim-1 (Homo sapiens) (UniProt P11309); test: Inhibition of human Pim-1 assessed as residual activity at 1 uM relative to control
Sequence of Serine/threonine-protein kinase pim-1 (Homo sapiens) (P11309 whole entry, looked up): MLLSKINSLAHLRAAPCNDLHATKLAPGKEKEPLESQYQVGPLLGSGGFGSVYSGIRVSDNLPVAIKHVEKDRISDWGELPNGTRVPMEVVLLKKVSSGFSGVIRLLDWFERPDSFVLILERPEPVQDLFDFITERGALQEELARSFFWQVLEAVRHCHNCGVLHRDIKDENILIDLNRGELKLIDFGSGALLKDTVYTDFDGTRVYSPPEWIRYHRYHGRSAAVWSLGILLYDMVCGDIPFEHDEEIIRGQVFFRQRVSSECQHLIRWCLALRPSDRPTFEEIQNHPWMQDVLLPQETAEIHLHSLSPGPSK

[29] = biological target: Casein kinase II (Homo sapiens) (UniProt P67870+P68400+P19784); test: Inhibition of CK2 in human HEK293 cells assessed as reduction of Akt phosphorylation at S473 at 0.25 to 8 uM after 2 hrs by Western blot analysis; format: cell-based
Summary of the method: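 Cells were lysed in urea lysis buffer (6 M urea, NaF, Na3VO4, protease inhibitors). 20–40 µg protein was run on 10% SDS-PAGE and detected by ECL. Primary antibodies (pAkt S473, PARP, β-actin loading control) were used at 1:1000 overnight at 4 °C. DMSO was the vehicle control. For the pAkt blots, cells were treated for 2 h with Ly294002 as positive control.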

[30] = biological target: Glycogen synthase kinase-3 beta (Homo sapiens) (UniProt P49841); test: Inhibition of GSK3-beta (unknown origin) assessed as residual activity at 10 uM relative to control
MCF7 [31] = test: Cell cycle arrest in human MCF7 cells assessed as accumulation at G1 phase at 1 uM after 24 hrs using propidium iodide staining by FACS analysis (reference value: 57.74%); format: functional

O=C1Nc2ncccc2/C1=C1/Nc2ncccc2C1=O
Activity [1]: 86% | Activity [2]: 78% | Activity [3]: 91% | Activity [4]: 99% | Activity [5]: 100% | Activity [6]: 110% | Activity [7]: 92% | Activity [8]: 91% | Activity [9]: 112% | Activity [10]: 87% | Activity [11]: 62% | GI50 (CAKI-1): 1020 nM | GI50 (NCI-H522): 2180 nM | GI50 (HOP-62): 1370 nM | GI50 [12]: 1070 nM | Activity [13]: 80% | GI50 (MCF7 [14]): 1090 nM | Activity (MCF7 [15]): 18.57% | Activity [16]: 126% | Activity [17]: 73% | Activity [18]: 81% | Activity [19]: 95% | Activity [20]: 111% | Activity [21]: 78% | Activity [22]: 100% | Activity [23]: 110% | Activity [24]: 122% | Activity [25]: 70% | Activity [26]: 93% | GI50 (DU-145): 474 nM | Activity [27]: 94% | Activity [28]: 108% | inhibition [29]: Active | Activity [30]: 92% | Activity (MCF7 [31]): 63.05%
